Source: PubChem
Sampled rows, rich in hits. Any-hit rate of the full collection: about 2.5%.
TRPC4 inh: inhibitors of mouse TRPC4 channel, primary screen, Fluo4 calcium, HEK293 TRPC4beta/mu-opioid cells; Short transient receptor potential channel 4 (Mus musculus), Q9QUQ5; DAMGO-evoked Fluo4 calcium flux; stronger effect = lower value; B-score at 10 µM; 300,000 tested, 0.39% active;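 active means B-score over 3 SD under the library average, no early fluorescence shift, positive overall ratio signal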
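Test system – stable TRPC4beta/mu-opioid receptor HEK293 cells · Probe or stimulus – DAMGO, a submaximal dose followed by a maximal one · Dosing – one concentration per compound · Signal – Fluo4 calcium fluorescence by kinetic imaging, 5 s 1 Hz baseline · Evaluation – per-well B score of integrated baseline-normalized Fluo4 ratio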
TRPC6 activator: mouse TRPC6 channel activators, primary screen, cell-based, HEK293, membrane potential dye; Short transient receptor potential channel 6 (Mus musculus), Q61143; HEK293-TRPC6 membrane potential dye fluorescence; stronger effect = higher value; B-score at 10 µM; 310,000 tested, 0.13% active; AID 2550, 2010;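 active means B-score of the integrated fluorescence ratio above library mean plus 3 SD, and starting fluorescence ratio within library mean plus 5 SD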;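 further: higher score means more depolarization so channel activation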
TRPC4 PAM: positive allosteric modulators of TRPC4, primary screen, cell-based, mouse TRPC4beta, HEK293 mu-opioid, Fluo-4 calcium. B-score at 10 µM. DAMGO EC20, Fluo-4 Ca2+ flux; stronger effect = higher value. Short transient receptor potential channel 4 (Mus musculus), Q9QUQ5. 310,000 tested, 0.42% active;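 active means B-score of calcium response area above 5 SD of library B-scores, with initial fluorescence ratio within 5 SD of library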
DSG3 Ab inh: inhibitors of pemphigus antibody binding to DSG3, primary screen, biochemical, bead-based, flow cytometry, scFv-GFP; binding (percent of control), % at 10 µM; 310,000 tested, 0.48% active; DSG3-coupled beads, scFv-anti-DSG3-GFP binding; stronger effect = lower value; AID 588358, 2011; Desmoglein-3 (Homo sapiens), P32926;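 active means binding more than 3 SD below its plate's average and above zero; inconclusive means below that plate limit but binding exactly zero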;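 further: hits lower antibody fragment binding to DSG3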
Target sequence (P32926 whole entry, looked up, the tested form may be a part): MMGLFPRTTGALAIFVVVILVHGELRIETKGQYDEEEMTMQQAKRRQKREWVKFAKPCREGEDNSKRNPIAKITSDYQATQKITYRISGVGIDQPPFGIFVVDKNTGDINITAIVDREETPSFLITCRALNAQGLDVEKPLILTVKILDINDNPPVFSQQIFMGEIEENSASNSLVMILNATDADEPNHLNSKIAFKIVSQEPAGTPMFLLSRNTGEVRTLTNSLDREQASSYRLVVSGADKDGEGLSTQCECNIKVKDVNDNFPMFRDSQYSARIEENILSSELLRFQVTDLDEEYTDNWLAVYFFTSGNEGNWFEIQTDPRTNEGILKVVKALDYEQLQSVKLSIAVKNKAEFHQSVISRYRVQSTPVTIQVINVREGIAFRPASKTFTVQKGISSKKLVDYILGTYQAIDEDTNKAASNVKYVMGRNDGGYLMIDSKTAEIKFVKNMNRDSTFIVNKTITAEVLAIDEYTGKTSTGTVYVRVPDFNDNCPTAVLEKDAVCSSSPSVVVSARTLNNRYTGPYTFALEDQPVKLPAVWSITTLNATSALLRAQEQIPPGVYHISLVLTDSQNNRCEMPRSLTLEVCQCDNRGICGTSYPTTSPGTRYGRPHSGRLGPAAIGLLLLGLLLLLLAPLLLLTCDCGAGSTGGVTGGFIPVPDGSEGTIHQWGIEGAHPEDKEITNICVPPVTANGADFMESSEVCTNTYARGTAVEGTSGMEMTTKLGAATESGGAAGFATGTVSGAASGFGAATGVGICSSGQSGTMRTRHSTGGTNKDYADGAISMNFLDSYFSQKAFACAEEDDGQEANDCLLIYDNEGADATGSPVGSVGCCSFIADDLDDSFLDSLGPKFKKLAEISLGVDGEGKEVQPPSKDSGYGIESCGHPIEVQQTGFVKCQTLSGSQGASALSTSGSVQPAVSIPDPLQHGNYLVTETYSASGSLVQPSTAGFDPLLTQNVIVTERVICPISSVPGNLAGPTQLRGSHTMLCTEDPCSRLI
TRPC4 agonist: activators of mouse TRPC4 channel, primary screen, Fluo4 calcium, HEK293 TRPC4beta/mu-opioid cells; Short transient receptor potential channel 4 (Mus musculus), Q9QUQ5; Fluo4 calcium fluorescence; stronger effect = higher value; B-score at 10 µM; 310,000 tested, 0.49% active; AID 2237, 2010;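 active means B-score above 5 SD of library B-scores, and initial fluorescence ratio not above library mean plus 5 SD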;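 further: positive B-score marks a calcium rise read as TRPC4 activation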
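Test system: HEK293 cells stably co-expressing mouse TRPC4beta and mu-opioid receptor | Schedule: Fluo4 dye loading 45 min at room temperature, 110 s recording | Measured by: Kinetic Fluo4 calcium fluorescence, 5 s baseline at 1 Hz | Evaluation: B score of integrated ratio | Controls: Buffer (low) and maximal DAMGO (high)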
TRPC6 inhibitor: mouse TRPC6 channel inhibitors, primary screen, cell-based, HEK293, membrane potential dye | Short transient receptor potential channel 6 (Mus musculus), Q61143 | ACh-evoked depolarization; stronger effect = lower value | B-score at 10 µM | 310,000 tested, 1.1% active | AID 2553, 2010;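 active means B-score under library mean minus 3 SD, initial fluorescence not abnormally high, positive integrated signal ratio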;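 further: B-score derived from integrated fluorescence ratio over the kinetic read; more negative B-score means stronger inhibition of depolarization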
Large screens that a line does not name were inactive.

CC(=O)N1CCN(c2nc(CC(C)C)c3c(c2C#N)CCC3)CC1	none
c1ccc(Cn2c(NCc3ccco3)nc3ccccc32)cc1	TRPC4 inh -6
NS(=O)(=O)c1ccc(Nc2nc(-c3ccc(O)cc3O)cs2)cc1	TRPC4 inh -6
Fc1ccc2c(c1)Sc1ccc(Cl)cc1CC2N1CCN(CCC2OCCO2)CC1 (configuration not stated)	none
Nc1ncncc1-c1ccc2ccccc2c1	none
COc1cccc(CNC(=O)CCC2CCCN(Cc3cc(Cl)ccc3O)C2)c1 (configuration not stated)	TRPC4 inh -7
CC1(C)CC(NC2C3CC4CC(C3)CC2C4)CC(C)(C)N1 (configuration not stated)	TRPC4 PAM 12 (no result: DSG3 Ab inh)
Cc1cc(C)c(C)c(OCCCN(C)C)c1	TRPC4 PAM 13, TRPC4 agonist 126
O=C(Cn1ncc2c([nH]c3ccccc32)c1=O)N1CCN(c2ccccn2)CC1	DSG3 Ab inh -6.6
c1coc(CNc2nc3ccccc3n2CCN2CCOCC2)c1	none
Cc1cc(C(=O)NCC(c2ccco2)N(C)C)ccc1[N+](=O)[O-] (configuration not stated)	TRPC4 agonist 71 (no result: DSG3 Ab inh)
CN1CCN(CCCNC(=O)c2cc3c(-c4ccc(Cl)cc4)nn(C)c3s2)CC1	TRPC4 PAM 11
O=C(NC1CCCCCCC1)c1cnccn1	TRPC4 PAM 12
O=C(Nc1ccccc1)N1CCCC(c2nc(-c3cccs3)no2)C1 (configuration not stated)	TRPC4 agonist 47
CC(=O)C1=C(C)NC(SCC(=O)c2ccc(Cl)cc2)=C(C#N)C1c1ccco1 (configuration not stated)	none
CC(C)(CO)CNC1CCCN(C2Cc3ccccc3C2)C1 (configuration not stated)	none
COc1ccc(NC(=O)CCn2c(=S)[nH]c3ccccc3c2=O)cc1Cl	DSG3 Ab inh 81.7 (no result: TRPC4 inh, TRPC6 activator, TRPC4 PAM, TRPC4 agonist, TRPC6 inhibitor)
O=C(/C=C/Nc1ccc(Oc2ccccc2)cc1)c1ccco1	DSG3 Ab inh 14.0
COc1ccc(CCN(C)C(=O)c2cc(S(=O)(=O)N3CCCCCC3)ccc2OC)cc1OC	none
COc1ccc(NC(=O)CCS(=O)(=O)c2ccc3nc(C)sc3c2)cc1OC	none
O=C(Cc1c(F)cccc1Cl)Nc1ccccc1-c1ccccc1	DSG3 Ab inh 47
COC(=O)CCC(=O)OC1(C)C(=O)C=C2C=C(c3ccsc3)OC=C2C1=O (configuration not stated)	DSG3 Ab inh 43
O=[N+]([O-])c1ccc2[nH]c(O)c(N=NC3CCS(=O)(=O)C3)c2c1 (configuration not stated)	DSG3 Ab inh 85
CC1(C)c2[nH]c3ccccc3c2C[C@@H]2C(=O)N(Cc3ccccc3)C(=O)N21	none
C=CCN1CCN(C(=O)c2cc3c(s2)CCC(CC)C3)CC1 (configuration not stated)	none
CCN(CC)CCCC(C)NC(=O)c1ccc(C(F)(F)F)cc1 (configuration not stated)	none
Cc1nc2cc(C(F)(F)F)ccc2n1C1CCN(CC(=O)N2CCCC2)CC1	none
Cc1ccc(S(=O)(=O)Nc2ccc3c(c2)nc(CN2CCCC2)n3C)cc1	TRPC4 agonist 44
O=C(NC(Cc1ccccc1)C(=O)O)/C(=C\c1ccccc1)NC(=O)c1ccc(Br)o1 (configuration not stated)	none
Cc1c(Cl)cccc1NC(=S)NCc1cccn1C	TRPC4 inh -6
Brc1ccc(NC2=Nc3ccccc3CC2)cc1	none (no result: DSG3 Ab inh)
O=c1[nH]ncc(N2CCN(Cc3ccccc3)CC2)c1Cl	none
C[C@H](CO)N1C[C@H](C)[C@@H](CN(C)Cc2ccncc2)Oc2c(NS(=O)(=O)c3ccc(F)cc3)cccc2C1=O	none (no result: TRPC4 inh, TRPC6 activator, TRPC4 PAM, TRPC4 agonist, TRPC6 inhibitor)
Cc1c(-n2c(SCC(=O)O)nnc2-c2ccccc2Br)c(=O)n(-c2ccccc2)n1C	none
Cc1ccc(NC(=O)CCNC(=O)c2ccc(Cl)cc2)nc1	none
COc1cc(/C=C2\C(=O)ON=C2c2ccccc2)cc(Cl)c1O	TRPC4 inh -8
CCc1cc2c(SCC(=O)NC3CCCC3)ncnc2s1	none (no result: TRPC4 inh, TRPC6 activator, TRPC4 PAM, TRPC4 agonist, TRPC6 inhibitor)
C=CCNc1cc(F)ccc1S(=O)(=O)NCC=C	none (no result: TRPC4 inh, TRPC6 activator, TRPC4 PAM, TRPC4 agonist, TRPC6 inhibitor)
COc1ccc2cc(C(=O)/C=C/c3cc(OC)c(O)c(OC)c3)ccc2c1	none (no result: DSG3 Ab inh)
O=C(Cc1nc2ccccc2[nH]1)c1ccc(Br)cc1	TRPC4 agonist 72
Cc1cc2cc(CNC(=S)Nc3ccc(OC(F)F)cc3)ccc2n1C	DSG3 Ab inh 63
CCCCNCCOc1ccccc1-c1ccccc1	TRPC4 inh -6
O=C(c1ccco1)N1CCN(Cc2ccc(F)cc2)CC1	none
Fc1ccc(Nc2ncnc3sc4c(c23)CCC4)cc1F	none
COC(=O)C1=C(C)N(Cc2ccccc2)C(=S)N[C@H]1c1ccccc1	TRPC4 inh -6
COc1ccc(NC(=O)C/C(C)=N/NC(=O)c2ccccn2)c(OC)c1	none
Cc1ccc(Cn2c(CN(C)Cc3ccccc3)nc3c2c(=O)n(C)c(=O)n3C)cc1	TRPC4 PAM 10 (no result: DSG3 Ab inh)
Cc1ccc2nc(C(=O)N3CCc4c([nH]c5ccccc45)C3c3ccccn3)cn2c1 (configuration not stated)	TRPC4 agonist 81
CCN(CC)CCN(Cc1cc2ccc(C)cc2[nH]c1=O)C(=S)Nc1ccccc1C(=O)OC	TRPC4 inh -6
CC(C)Cc1ccc(C(C)C(N)=NCCc2ccccc2)cc1 (configuration not stated)	TRPC4 PAM 10
